In article PMC3899454 (Clinical Drug Investigation, 2013):

Key:
[1] = cited from earlier work
[2] = compared with insulin glargine; cited from earlier work
[3] = Safety and tolerability after a single dose; assay type: in vivo, human; conditions: 24 subjects
Procedure, shortened: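 Single 0.4 U/kg s.c. thigh dose given at 0800–1000 h. Safety assessed by adverse events (severity and relationship graded by investigator), physical examination, vital signs, ECG, biochemistry, hematology, urinalysis and hypoglycemia. Confirmed hypoglycemia: plasma glucose <3.1 mmol/L or ADA 'severe'. Treatment-emergent: onset from dosing to 7 days post-dose. Blood glucose sampled to 120 h.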

insulin aspart
Impact of hepatic impairment and renal impairment on pharmacokinetics ([1]; single-dose pharmacokinetic studies): no significant impact

insulin degludec
Variability of glucose-lowering effect [2]: four times less variable glucose-lowering effect | Pharmacokinetic properties in subjects with renal impairment ([1]; varying degrees of impaired renal function): pharmacokinetic properties were also preserved in subjects with renal impairment | Adverse events (other than hypoglycemia) or medical events of special interest ([3]; single s.c. dose 0.4 U/kg): No adverse events | Injection-site reactions ([3]; single s.c. dose 0.4 U/kg into the thigh): No injection-site reactions were reported | Severe hypoglycemic episodes ([3]; single s.c. dose 0.4 U/kg, ADA definition of severe): none of these episodes were categorized as severe

insulin detemir
Pharmacokinetics in subjects with renal or hepatic impairment [1]: no clinically relevant difference in pharmacokinetics

insulin lispro
Effect of hepatic dysfunction on glucodynamic response [1]: did not appear to affect the glucodynamic response
